# Experimental data published in ChEMBL document CHEMBL1155485, “Pyrimidine ribonucleotides with enhanced selectivity as P2Y(6) receptor agonists: novel 4-alkyloxyimino, (S)-methanocarba, and 5'-triphosphate gamma-ester modifications” (J Med Chem, 2010).
# Legend:
# [1] = biological target: T1, P2Y purinoceptor 2 (Homo sapiens, UniProt P41231); assay: Agonist activity at human recombinant P2Y2 receptor expressed in human 1321N1 cells assessed as [3H]inositol phosphate production at 10 uM by scintillation proximity assay; assay type: functional, cell-based
# [2] = Stability assessed as half life in aqueous acidic solution at pH 1.2 by HPLC; assay type: physicochemical; conditions: buffer
# How it was run: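 Nucleotide (10 μL of 2 mg/mL aqueous stock) mixed with 90 μL of HCl/NaCl buffer pH 1.2 and held at 37°C. Aliquots taken at intervals were diluted tenfold in water or 5 mM TBAP and run on reverse-phase HPLC with a 5 mM TBAP–acetonitrile gradient. Half-life was derived from peak area.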
# [3] = Stability assessed as half life by HPLC in presence of human 1321N1 cell membranes; assay type: ADME, cell-based
# How it was run: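 Nucleotide (10 μL of 2 mg/mL aqueous stock) mixed with 90 μL of astrocytoma cell membrane suspension in Dulbecco's PBS pH 7.4 (final protein 14.9 μg/mL), incubated at 37°C. At intervals, aliquots were diluted tenfold in water or 5 mM TBAP and analysed by reverse-phase HPLC (TBAP–acetonitrile gradient). Half-life was taken from peak area.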
# [4] = species on record: Homo sapiens; assay: Selectivity ratio of EC50 for human P2Y4 receptor to EC50 for human P2Y6 receptor
# [5] = species on record: Homo sapiens; assay: Selectivity ratio of EC50 for human P2Y2 receptor to EC50 for human P2Y6 receptor
# [6] = biological target: T1, P2Y purinoceptor 2; assay: Agonist activity at human recombinant P2Y2 receptor expressed in human 1321N1 cells assessed as [3H]inositol phosphate production by scintillation proximity assay; assay type: functional, cell-based
# How it was run: (§1)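 Stably transfected 1321N1 astrocytoma cells (human P2Y2, P2Y4 or P2Y6 receptor) seeded at 20,000 cells/well two days before assay; labelled 16 h with myo-[3H]inositol (1.0 μCi) in serum-free inositol-free DMEM. Agonist added in HEPES pH 7.3/HBSS with LiCl (50 mM, fivefold stock), 30 min at 37°C; stopped with ice-cold 50 mM formic acid. [3H]inositol phosphates read by SPA.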
# [7] = biological target: T2, P2Y purinoceptor 6 (Homo sapiens, UniProt Q15077); assay: Agonist activity at human recombinant P2Y6 receptor expressed in human 1321N1 cells assessed as [3H]inositol phosphate production by scintillation proximity assay; assay type: functional, cell-based; how it was run: as §1
# [8] = biological target: P2Y purinoceptor 4 (Homo sapiens, UniProt P51582); assay: Agonist activity at human recombinant P2Y4 receptor expressed in human 1321N1 cells assessed as [3H]inositol phosphate production by scintillation proximity assay; assay type: functional, cell-based; how it was run: as §1
# [9] = biological target: T2, P2Y purinoceptor 6; assay: Agonist activity at human recombinant P2Y6 receptor expressed in human 1321N1 cells assessed as [3H]inositol phosphate production up to 10 uM by scintillation proximity assay; assay type: functional, cell-based
# How it was run: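 Human 1321N1 astrocytoma cells stably expressing the human P2Y2 or P2Y6 receptor, seeded at 20,000 cells/well two days before assay. Inositol lipids labelled for 16 h with 1.0 μCi myo-[3H]inositol in serum-free, inositol-free DMEM. Agonist added in HEPES pH 7.3/HBSS with LiCl, 30 min at 37°C. Stopped with ice-cold 50 mM formic acid; [3H]inositol phosphates counted by scintillation proximity assay. Triplicates.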
# P2Y purinoceptor 4, sequence (P51582 whole entry): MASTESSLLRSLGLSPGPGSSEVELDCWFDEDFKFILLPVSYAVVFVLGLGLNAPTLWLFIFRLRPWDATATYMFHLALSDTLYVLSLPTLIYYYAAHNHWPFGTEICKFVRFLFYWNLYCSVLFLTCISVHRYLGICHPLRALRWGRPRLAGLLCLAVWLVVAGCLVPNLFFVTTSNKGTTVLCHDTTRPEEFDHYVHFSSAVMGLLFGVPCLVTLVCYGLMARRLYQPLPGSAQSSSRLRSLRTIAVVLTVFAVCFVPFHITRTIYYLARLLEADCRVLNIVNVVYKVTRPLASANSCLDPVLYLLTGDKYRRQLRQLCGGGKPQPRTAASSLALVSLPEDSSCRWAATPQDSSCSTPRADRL
# T1 sequence (P41231 whole entry): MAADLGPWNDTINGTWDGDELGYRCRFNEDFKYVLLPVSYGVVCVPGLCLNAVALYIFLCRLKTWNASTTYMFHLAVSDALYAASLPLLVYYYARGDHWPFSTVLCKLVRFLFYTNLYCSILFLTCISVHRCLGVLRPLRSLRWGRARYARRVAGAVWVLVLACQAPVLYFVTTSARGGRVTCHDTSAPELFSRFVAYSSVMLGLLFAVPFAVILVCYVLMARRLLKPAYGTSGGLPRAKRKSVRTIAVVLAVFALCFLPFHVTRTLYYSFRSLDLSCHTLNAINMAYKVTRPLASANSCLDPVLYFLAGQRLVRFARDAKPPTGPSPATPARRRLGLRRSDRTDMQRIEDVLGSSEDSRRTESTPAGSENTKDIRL
# T2 sequence (Q15077 whole entry): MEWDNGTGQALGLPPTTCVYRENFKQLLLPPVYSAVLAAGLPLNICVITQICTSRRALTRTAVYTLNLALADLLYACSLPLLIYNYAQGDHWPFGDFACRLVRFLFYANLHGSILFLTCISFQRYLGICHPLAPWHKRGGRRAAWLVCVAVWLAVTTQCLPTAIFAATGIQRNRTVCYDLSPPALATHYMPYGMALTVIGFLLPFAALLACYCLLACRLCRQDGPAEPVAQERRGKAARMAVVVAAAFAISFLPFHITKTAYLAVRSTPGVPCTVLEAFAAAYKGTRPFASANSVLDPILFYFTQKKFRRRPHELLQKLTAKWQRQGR
EC50 [7],EC50 [8],Structure (SMILES),t1/2 [2],t1/2 [3],EC50 [6],other results
–,–,CO/N=c1/ccn([C@@H]2O[C@H](COP(=O)(O)CP(=O)(O)O)[C@@H](O)[C@H]2O)c(=O)[nH]1,–,–,–,Activity [1]: < 50%
–,–,O=c1ccn([C@@H]2O[C@H](COP(=O)(O)OP(=O)(O)OP(=O)(O)O)[C@@H](O)[C@H]2O)c(=O)[nH]1 [URIDINE TRIPHOSPHATE],23 h,31 h,–,–
700 nM,–,O=c1ccn([C@@H]2O[C@H](COP(=O)(O)CP(=O)(O)O)[C@@H](O)[C@H]2O)c(=O)[nH]1,–,–,–,–
15 nM,–,O=c1[nH]c(=O)n([C@@H]2O[C@H](COP(=O)(O)OP(=O)(O)O)[C@@H](O)[C@H]2O)cc1I,–,–,–,–
> 10000 nM,–,O=C(Cn1c(=O)ccn([C@@H]2O[C@H](COP(=O)(O)OP(=O)(O)OP(=O)(O)O[C@H]3O[C@H](CO)[C@@H](O)[C@H](O)[C@H]3O)[C@@H](O)[C@H]2O)c1=O)c1ccccc1,–,–,–,Activity [9]: < 50%
80 nM,50 nM,CO/N=c1\ccn([C@@H]2O[C@H](COP(=O)(O)OP(=O)(O)OP(=O)(O)O)[C@@H](O)[C@H]2O)c(=O)[nH]1,–,–,50 nM,–
180 nM,–,CO/N=c1/ccn([C@@H]2O[C@H](COP(=O)(O)OP(=O)(O)OP(=O)(O)O[C@H]3O[C@H](CO)[C@@H](O)[C@H](O)[C@H]3O)[C@@H](O)[C@H]2O)c(=O)[nH]1,–,–,> 10000 nM,Activity [1]: < 50%
–,6230 nM,CC(C)(C)O/N=c1/ccn([C@@H]2O[C@H](COP(=O)(O)OP(=O)(O)O)[C@@H](O)[C@H]2O)c(=O)[nH]1,–,–,3510 nM,–
63 nM,560 nM,CONc1ccn([C@@H]2O[C@H](COP(=O)(O)OP(=O)(O)OP(=O)(O)OC[C@H]3O[C@@H](n4ccc(NOC)nc4=O)[C@H](O)[C@@H]3O)[C@@H](O)[C@H]2O)c(=O)n1,–,–,2120 nM,–
130 nM,–,O=c1[nH]c(=O)n([C@@H]2O[C@H](COP(=O)(O)CP(=O)(O)O)[C@@H](O)[C@H]2O)cc1I,–,–,–,–
4690 nM,–,O=c1[nH]c(=O)n([C@@H]2O[C@H](COP(=O)(O)OP(=O)(O)OP(=O)(O)O[C@H]3O[C@H](CO)[C@@H](O)[C@H](O)[C@H]3O)[C@@H](O)[C@H]2O)cc1I,–,–,–,–
–,180 nM,CCO/N=c1/ccn([C@@H]2O[C@H](COP(=O)(O)OP(=O)(O)O)[C@@H](O)[C@H]2O)c(=O)[nH]1,–,–,280 nM,–
1370 nM,300 nM,O=c1ccn([C@@]23C[C@H]2[C@H](COP(=O)(O)OP(=O)(O)OP(=O)(O)O)[C@@H](O)[C@H]3O)c(=O)[nH]1,–,–,80 nM,–

Structure (SMILES),EC50 [7],EC50 [8],t1/2 [2],t1/2 [3],EC50 [6],other results
CCN(CC)CC.CO/N=c1/ccn([C@@H]2O[C@H](COP(=O)(O)OP(=O)(O)OP(=O)(O)OC[C@H]3O[C@@H](n4ccc(=O)[nH]c4=O)[C@H](O)[C@@H]3O)[C@@H](O)[C@H]2O)c(=O)[nH]1,12 nM,790 nM,120 h,23 h,170 nM,Ratio EC50 [4]: 66; Ratio EC50 [5]: 14
CCN(CC)CC.O=c1ccn([C@@H]2O[C@H](COP(=O)(O)CP(=O)(O)OP(=O)(O)OC[C@H]3O[C@@H](n4ccc(=O)[nH]c4=O)[C@H](O)[C@@H]3O)[C@@H](O)[C@H]2O)c(=O)[nH]1,1300 nM,–,34 h,62 h,> 10000 nM,–
CCN(CC)CC.O=c1[nH]/c(=N\OCc2ccccc2)ccn1[C@@H]1O[C@H](COP(=O)(O)OP(=O)(O)O)[C@@H](O)[C@H]1O,–,1150 nM,126 h,26 h,2130 nM,Ratio EC50 [4]: 44; Ratio EC50 [5]: 82
CCN(CC)CC.O=c1ccn([C@@H]2O[C@H](COP(=O)(O)OP(=O)(O)OP(=O)(O)O[C@H]3O[C@H](CO)[C@@H](O)[C@H](O)[C@H]3O)[C@@H](O)[C@H]2O)c(=O)[nH]1,> 10000 nM,–,5.1 h,29 h,–,Activity [9]: < 50%
CCN(CC)CC.O=c1ccn([C@@H]2O[C@H](COP(=O)(O)CP(=O)(O)OP(=O)(O)O[C@H]3O[C@H](CO)[C@@H](O)[C@H](O)[C@H]3O)[C@@H](O)[C@H]2O)c(=O)[nH]1,> 10000 nM,–,2.8 h,19 h,–,Activity [9]: < 50%
CCN(CC)CC.O=c1ccn([C@@H]2O[C@H](COP(=O)(O)OP(=O)(O)OP(=O)(O)Oc3ccccc3)[C@@H](O)[C@H]2O)c(=O)[nH]1,2130 nM,–,164 h,43 h,> 10000 nM,Activity [9]: < 50%; Activity [1]: < 50%
CCN(CC)CC.O=c1ccn([C@@H]2O[C@H](COP(=O)(O)OP(=O)(O)OP(=O)(O)OC3CCCCC3)[C@@H](O)[C@H]2O)c(=O)[nH]1,6990 nM,–,193 h,62 h,2280 nM,–
CCN(CC)CC.CO/N=c1/ccn([C@@H]2O[C@H](COP(=O)(O)OP(=O)(O)O)[C@@H](O)[C@H]2O)c(=O)[nH]1,–,6450 nM,116 h,55 h,3600 nM,–
CO/N=c1/ccn([C@@H]2O[C@H](COP(=O)(O)OP(=O)(O)OP(=O)(O)Oc3ccccc3)[C@@H](O)[C@H]2O)c(=O)[nH]1,3490 nM,–,–,–,> 10000 nM,Activity [1]: < 50%
